A word on the IC50: it is the concentration that gives 50% inhibition. As usually defined, the Km is the concentration of substrate that gives half-maximal velocity.

The values below come from paper PMC2813889 (Toxicon : official journal of the International Society on …, 2009).

For data set [1], the target named is protein phosphatase 2A (PP2A) (Homo sapiens, UniProt P67775). As to the kind of experiment: Protein phosphatase 2A inhibition assay. The class given is biochemical. In a few lines:
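Colorimetric PP2A inhibition after a published method. Samples incubated 1 h at room temperature and read at 405 nm. A standard curve of the parent toxin was prepared identically to the samples. Isolated metabolite concentrations were set by LC-MS against a single-point calibration (10 μL of 6.2 μM parent toxin, 50 ng). IC50 taken from activity versus log concentration curves.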

For the next data set, the system named is various liver cell lines. The note with it: depending on cell line; ref Souid-Mensi, et al., 2008; cited from earlier work.
In data set [2] the test system is CYP1A1, 1A2, 2C8, 2C9, 2C19, 2D6, 2E1. Kind of data set: Incubation of OA with the seven other recombinant P450s. The note with it: same incubation conditions, limit of detection 0.1 ng OA. Type of data set: in vitro ADME, human.
The next data set addresses CYP3A4 (Homo sapiens, UniProt P08684). Kind of data set: Incubation of OA with recombinant CYP3A4 and CYP3A4 enzyme kinetics. Type of data set: in vitro ADME.
A short description of data set [3]: Incubation of OA with pooled human liver microsomes. The class given is in vitro ADME. As to conditions: 5 mg mL^-1 protein, 5 μM OA, 37 °C, 30 min.
The target of a further data set is CYP3A5 (Homo sapiens, UniProt P20815). Kind of data set: Incubation of OA with recombinant CYP3A5. Type of data set: in vitro ADME. The note with it: CYP 3A5 reaction, after 6 hrs of incubation.

Read-outs that look alike come from different tables or passages of the source.

CYP3A4, sequence (P08684 whole entry): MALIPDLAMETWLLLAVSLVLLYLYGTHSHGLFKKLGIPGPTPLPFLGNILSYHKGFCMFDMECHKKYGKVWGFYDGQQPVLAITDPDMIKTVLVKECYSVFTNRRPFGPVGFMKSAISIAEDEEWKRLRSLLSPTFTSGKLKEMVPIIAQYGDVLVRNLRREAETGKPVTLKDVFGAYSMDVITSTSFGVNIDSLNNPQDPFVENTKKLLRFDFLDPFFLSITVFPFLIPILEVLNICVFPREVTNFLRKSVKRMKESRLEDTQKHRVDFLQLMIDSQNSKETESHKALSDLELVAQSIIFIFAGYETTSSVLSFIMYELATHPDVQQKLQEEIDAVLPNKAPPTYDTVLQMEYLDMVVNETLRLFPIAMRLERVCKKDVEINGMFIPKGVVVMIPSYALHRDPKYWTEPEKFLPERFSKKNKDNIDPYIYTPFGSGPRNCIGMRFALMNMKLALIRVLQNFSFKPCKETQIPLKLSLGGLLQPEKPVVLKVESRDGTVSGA
protein phosphatase 2A (PP2A), sequence (P67775 whole entry): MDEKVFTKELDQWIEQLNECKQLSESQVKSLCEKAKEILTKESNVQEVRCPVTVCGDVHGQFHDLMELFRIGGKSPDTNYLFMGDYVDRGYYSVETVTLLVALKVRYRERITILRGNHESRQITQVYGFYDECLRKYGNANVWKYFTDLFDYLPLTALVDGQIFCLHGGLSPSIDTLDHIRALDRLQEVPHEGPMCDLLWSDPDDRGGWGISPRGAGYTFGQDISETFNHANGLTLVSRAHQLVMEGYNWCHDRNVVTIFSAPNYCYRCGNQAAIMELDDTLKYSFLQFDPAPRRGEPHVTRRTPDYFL
CYP3A5, sequence (P20815 whole entry): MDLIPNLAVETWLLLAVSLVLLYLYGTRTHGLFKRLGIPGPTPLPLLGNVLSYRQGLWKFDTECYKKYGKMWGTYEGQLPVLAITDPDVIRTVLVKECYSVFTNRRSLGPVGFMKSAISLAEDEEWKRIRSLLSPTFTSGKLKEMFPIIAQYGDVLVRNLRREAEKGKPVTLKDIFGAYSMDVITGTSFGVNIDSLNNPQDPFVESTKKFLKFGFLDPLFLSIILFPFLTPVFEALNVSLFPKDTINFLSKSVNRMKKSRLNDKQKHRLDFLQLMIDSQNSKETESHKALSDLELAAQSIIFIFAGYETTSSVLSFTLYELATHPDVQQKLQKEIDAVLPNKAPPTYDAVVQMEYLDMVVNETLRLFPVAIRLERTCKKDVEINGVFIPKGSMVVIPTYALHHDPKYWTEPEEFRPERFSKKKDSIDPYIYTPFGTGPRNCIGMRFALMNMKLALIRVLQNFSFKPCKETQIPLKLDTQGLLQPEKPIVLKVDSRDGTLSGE

On to 11S-hydroxy okadaic acid [metabolite 2], for which the IC50 in data set [1] (read-out: IC50, inhibition of PP2A, 1 h at room temperature, read at 405 nm) is 1340 pM.

`C=C1[C@@H](O)[C@@H]2O[C@]3(CC[C@H](/C=C/[C@@H](C)[C@@H]4CC(C)=C[C@@]5(O[C@H](C[C@@](C)(O)C(=O)O)CC[C@H]5O)O4)O3)CC[C@H]2O[C@@H]1[C@@H](O)C[C@H](C)[C@H]1O[C@@]2(CCCCO2)CC[C@H]1C` [OA, Okadaic acid]: the “LD50 for OA with various liver cell lines” value in the data set on various liver cell lines is 10 to 100 nM. For the same compound, the “metabolism of OA by the seven other P450s” value in data set [2] was “none of the seven other P450s metabolized OA”. Besides, the “overall yield of all four metabolites” value at CYP3A4 (CYP3A4 reaction, after 6 hrs of incubation) was 31.3%; on CYP3A5, 6.1%. In addition, the “Vmax for the oxidation of OA by CYP3A4” value at CYP3A4 (double-reciprocal plots, OA 10 μM to 100 μM, 300 pmol 3A4) was 7.23 nmol of metabolites nmol^-1 min^-1. In addition, the Km at CYP3A4 (human, recombinant CYP3A4) was 73.4 µM. Besides, the “metabolite formation in pooled human liver microsomes” value in data set [3] is “four metabolites, identical to those formed in CYP3A4 incubations, were produced”. In data set [1], this compound displayed an IC50 of 610 pM.
